Results as given in ChEMBL document CHEMBL4196133, “NF-κB and Angiogenesis Inhibitors from the Aerial Parts of Chresta martii” (J Nat Prod, 2018).
The source made the active and inactive calls. No cut-off for these calls is given here.

Columns and labels:
HUVEC [1] = experiment: Cytotoxicity against HUVEC at 1 ug/ml after 24 hrs by MTT assay; assay type: cell-based; settings: human
How it was run: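 HUVECs (1.0 × 10^4/well) in EBM2 with 0.5% FBS, settled overnight at 37 °C, 5% CO2; compound at 1 μg/mL for 24 h. MTT added for 4 h at 37 °C, formazan dissolved in DMSO, absorbance read at 595 nm.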

[2] = Inhibition of TNFalpha-stimulated NF-kappaB (unknown origin) expressed in HEK293 cells incubated for 30 mins followed by TNFalpha stimulation for 4 hrs by luciferase reporter gene based luminescence assay; assay type: cell-based; settings: Homo sapiens
HUVEC [3] = experiment: Antiangiogenic activity in HUVEC assessed as decrease in VEGF-induced number of total capillary length at 1 ug/ml after 3 days; assay type: functional, cell-based; settings: Homo sapiens
How it was run: (§1)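 HUVECs seeded on Cytodex 3 beads (400 cells/bead, 4 h at 37 °C with shaking, then 24 h), embedded in fibrin gel (fibrinogen 2.5 mg/mL, aprotinin 0.15 U/mL, thrombin) with VEGF; EGM-2 with VEGF 5 ng/mL, NHDF overlaid. Compound added after 1 h, medium renewed at 24 h then every 48 h. Imaged at 4× day 4; sprout network quantified by Angiogenesis Analyzer; ≥18 spheres, mean ± SEM, one-way ANOVA/Dunnett.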

HUVEC [4] = experiment: Antiangiogenic activity in HUVEC assessed as decrease in VEGF-induced anchorage junctions at 1 ug/ml after 3 days; assay type: functional, cell-based; settings: Homo sapiens; how it was run: as §1
HUVEC [5] = experiment: Antiangiogenic activity in HUVEC assessed as decrease in VEGF-induced segments at 1 ug/ml after 3 days; assay type: functional, cell-based; settings: Homo sapiens; how it was run: as §1
HUVEC [6] = experiment: Antiangiogenic activity in HUVEC assessed as decrease in VEGF-induced extremities at 1 ug/ml after 3 days; assay type: functional, cell-based; settings: Homo sapiens; how it was run: as §1

Structure (SMILES) | Activity (HUVEC [1]) | IC50 [2] [nM] | Activity (HUVEC [3]) | Activity (HUVEC [4]) | Activity (HUVEC [5]) | Activity (HUVEC [6])
CCC(=O)O[C@H]1C[C@@](C)(OC(C)=O)C(=O)CC[C@@]2(C)O[C@H]2[C@H]2OC(=O)C(COC(C)=O)=C12 | Non-Toxic | 5100 |  |  |  | 
COc1ccc(-c2cc(=O)c3c(O)cc(O)cc3o2)cc1OC | Non-Toxic |  |  |  |  | 
CC(=O)OCC1=C2[C@@H](OC(C)=O)C[C@@](C)(OC(C)=O)[C@@]3(O)CC[C@@](C)(O)[C@H](OC(C)=O)[C@@]23OC1=O |  | 13600 |  |  |  | 
CC(=O)O[C@@H]1C[C@@](C)(OC(C)=O)C(=O)CC[C@@]2(C)O[C@@H]2C2OC(=O)C(CO)=C21 (some centres not stated) | Non-Toxic | 2400 | Active | Active | Active | Active
CC(=O)OCC1=C2/C(=C/[C@]3(C)CC[C@@](O)(O3)[C@](C)(O)C[C@@H]2O)OC1=O | Non-Toxic | 700 | Active | Active | Active | Active
CC(=O)OCC1=C2[C@@H](OC(C)=O)C[C@@](C)(OC(C)=O)C(=O)CC[C@@]3(C)O[C@H]3[C@H]2OC1=O | Non-Toxic | 6500 | Active | Active | Active | Active
C=C1C(=O)O[C@H]2[C@@H]1CC/C(C)=C\CC[C@@]1(C)O[C@@H]21 |  | 700 |  |  |  | 
CC(=O)OCC1=C2[C@@H](O)C[C@@](C)(OC(C)=O)C(=O)CC[C@@]3(C)O[C@H]3[C@H]2OC1=O | Non-Toxic | 7800 |  |  |  | 
C[C@@]12/C=C3\OC(=O)C(CO)=C3[C@@H](O)C[C@@](C)(O)[C@@](O)(CC1)O2 | Non-Toxic | 2200 | Active | Active | Active | Active
CC(=O)OCC1=C2/C(=C/[C@]3(C)CC[C@@](O)(O3)[C@@](C)(O)C[C@H]2OC(C)=O)OC1=O | Non-Toxic | 1800 | Active | Active | Active | Active
